{"source": "paper PMC3966491", "about": "(Chemical biology & drug design, 2013)", "key": {"[1]": {"system": "21 protein kinases including SPHK1, SPHK2, FES and AURKB", "assay": "in vitro selectivity against 21 protein kinases", "format": "biochemical", "conditions": "21 protein kinases previously inhibited by compound 1"}, "[2]": {"system": "UACC903 xenograft tumor sections", "assay": "TUNEL and IκB immunohistochemistry of xenograft tumor sections", "format": "in vivo, nude mice", "conditions": "tumors from treated mice vs vehicle, after 28 days", "outline": "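Female nude mice (6–7 weeks) received 1×10^6 UACC903 cells in PBS subcutaneously in the flank. After 4 weeks, tumours were fixed, paraffin-sectioned, immunostained (DAB, haematoxylin) or TUNEL-stained, then scanned. Scores: TUNEL-positive nuclei/area and IκB immunoscore/area; error bars SEM.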"}, "[3]": {"system": "phosphorylation of IKK Ser176/180 and total IκB levels", "assay": "Western blot of NF-κB pathway in TNF-α stimulated UACC903 cells", "format": "cell-based, human", "conditions": "10 μM, 1 hour prior to TNF-α stimulation (20 ng/ml)"}, "[4]": {"assay": "in vitro plasma stability", "format": "in vitro ADME"}, "[5]": {"target": "AKT2 (PKB beta) (Homo sapiens, UniProt P31751)", "sequence (P31751 whole entry)": "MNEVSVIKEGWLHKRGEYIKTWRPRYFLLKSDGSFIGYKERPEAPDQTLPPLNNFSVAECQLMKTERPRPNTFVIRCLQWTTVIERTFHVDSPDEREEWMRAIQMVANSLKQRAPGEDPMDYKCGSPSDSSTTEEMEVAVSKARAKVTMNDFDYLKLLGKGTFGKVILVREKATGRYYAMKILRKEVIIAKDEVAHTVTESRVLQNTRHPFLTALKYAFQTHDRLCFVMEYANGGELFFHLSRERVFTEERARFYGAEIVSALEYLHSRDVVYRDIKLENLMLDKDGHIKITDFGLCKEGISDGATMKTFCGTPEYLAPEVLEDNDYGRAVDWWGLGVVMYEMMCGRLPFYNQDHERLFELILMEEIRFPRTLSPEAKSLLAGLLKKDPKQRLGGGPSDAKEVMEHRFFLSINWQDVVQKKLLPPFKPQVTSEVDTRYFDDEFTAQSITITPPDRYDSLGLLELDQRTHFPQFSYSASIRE", "assay": "AKT2 in vitro kinase assay", "format": "biochemical", "outline": "(§1)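 Z′-LYTE assay. Enzyme per 10 μL reaction: AKT1 0.34–7.65 ng, AKT2 1–40 ng, or AKT3 0.56–8.3 ng. Reaction contained 2 μM Ser/Thr 06 peptide, ATP at Km, 50 mM HEPES pH 7.5, 0.01% BRIJ-35, 10 mM MgCl2 and 1 mM EGTA. After 1 h, Development Reagent A (1:2048) protease cleaved non-phosphorylated peptide. Read-out was the coumarin 445 nm/fluorescein 520 nm emission ratio; curves were fitted.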"}, "[6]": {"target": "T1, CHUK (IKK alpha) (Homo sapiens, UniProt O15111)", "T1 sequence (O15111 1-745)": "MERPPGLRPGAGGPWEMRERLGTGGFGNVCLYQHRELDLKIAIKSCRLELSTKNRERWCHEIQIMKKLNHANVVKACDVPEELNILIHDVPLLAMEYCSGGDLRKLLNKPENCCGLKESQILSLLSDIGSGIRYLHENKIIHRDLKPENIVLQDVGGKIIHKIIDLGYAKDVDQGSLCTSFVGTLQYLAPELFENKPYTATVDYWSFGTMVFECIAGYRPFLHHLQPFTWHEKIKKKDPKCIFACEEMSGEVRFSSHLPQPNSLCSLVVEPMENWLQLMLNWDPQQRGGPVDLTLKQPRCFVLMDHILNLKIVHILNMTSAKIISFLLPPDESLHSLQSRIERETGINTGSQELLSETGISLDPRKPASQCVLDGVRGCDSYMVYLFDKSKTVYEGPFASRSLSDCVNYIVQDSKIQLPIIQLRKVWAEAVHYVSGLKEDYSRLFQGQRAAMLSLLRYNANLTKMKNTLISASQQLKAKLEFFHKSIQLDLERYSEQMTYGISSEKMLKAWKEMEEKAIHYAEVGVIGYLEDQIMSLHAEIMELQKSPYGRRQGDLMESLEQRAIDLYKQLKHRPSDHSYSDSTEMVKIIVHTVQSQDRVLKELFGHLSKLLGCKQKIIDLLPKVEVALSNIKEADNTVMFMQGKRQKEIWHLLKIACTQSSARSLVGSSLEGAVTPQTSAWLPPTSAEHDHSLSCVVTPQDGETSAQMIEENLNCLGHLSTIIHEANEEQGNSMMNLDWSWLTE", "assay": "IKKα", "format": "biochemical", "outline": "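ADAPTA ADP-detection format. Detection mix added EDTA (stop), europium-labelled anti-ADP antibody and Alexa Fluor 647 ADP tracer; ADP formation was taken from the emission ratio. Where noted, IC50 was predicted from % inhibition at 1 μM test compound, mean of two experiments.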"}, "[7]": {"system": "Human UACC903 melanoma cells xenograft", "assay": "in vivo melanoma xenograft study", "conditions": "oral gavage twice a week, 10 mg/kg and 25 mg/kg, single agent, nude mice"}, "[8]": {"target": "T2, IKBKB (IKK beta) (Homo sapiens, UniProt O14920)", "T2 sequence (O14920 1-756)": "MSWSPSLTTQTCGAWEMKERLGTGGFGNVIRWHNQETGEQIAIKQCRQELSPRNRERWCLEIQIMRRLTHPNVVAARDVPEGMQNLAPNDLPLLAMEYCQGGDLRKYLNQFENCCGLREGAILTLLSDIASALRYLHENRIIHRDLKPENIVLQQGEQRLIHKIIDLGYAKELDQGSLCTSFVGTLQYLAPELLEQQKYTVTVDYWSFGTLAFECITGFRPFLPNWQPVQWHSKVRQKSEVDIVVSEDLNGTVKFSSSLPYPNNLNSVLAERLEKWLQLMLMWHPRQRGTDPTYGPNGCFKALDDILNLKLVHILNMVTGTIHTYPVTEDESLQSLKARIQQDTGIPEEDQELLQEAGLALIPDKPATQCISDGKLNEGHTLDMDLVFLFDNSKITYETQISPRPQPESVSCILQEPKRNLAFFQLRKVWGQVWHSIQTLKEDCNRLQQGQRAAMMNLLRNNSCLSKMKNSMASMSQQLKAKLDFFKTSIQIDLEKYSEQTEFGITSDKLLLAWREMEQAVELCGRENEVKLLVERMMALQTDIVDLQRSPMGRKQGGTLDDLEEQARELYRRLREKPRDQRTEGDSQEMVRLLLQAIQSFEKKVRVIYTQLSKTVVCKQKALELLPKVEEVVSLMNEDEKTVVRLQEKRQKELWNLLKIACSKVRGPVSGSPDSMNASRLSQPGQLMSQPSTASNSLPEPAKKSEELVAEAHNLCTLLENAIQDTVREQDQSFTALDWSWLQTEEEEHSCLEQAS", "assay": "IKKβ", "format": "biochemical", "outline": "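Z′-LYTE format. Development used Reagent B (1:64) protease; read-out was the coumarin 445 nm/fluorescein 520 nm emission ratio. Where noted, IC50 was predicted from % inhibition at 10 μM test compound, mean of two experiments.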"}, "[9]": {"target": "AKT1 (PKB alpha) (Homo sapiens, UniProt P31749)", "sequence (P31749 whole entry)": "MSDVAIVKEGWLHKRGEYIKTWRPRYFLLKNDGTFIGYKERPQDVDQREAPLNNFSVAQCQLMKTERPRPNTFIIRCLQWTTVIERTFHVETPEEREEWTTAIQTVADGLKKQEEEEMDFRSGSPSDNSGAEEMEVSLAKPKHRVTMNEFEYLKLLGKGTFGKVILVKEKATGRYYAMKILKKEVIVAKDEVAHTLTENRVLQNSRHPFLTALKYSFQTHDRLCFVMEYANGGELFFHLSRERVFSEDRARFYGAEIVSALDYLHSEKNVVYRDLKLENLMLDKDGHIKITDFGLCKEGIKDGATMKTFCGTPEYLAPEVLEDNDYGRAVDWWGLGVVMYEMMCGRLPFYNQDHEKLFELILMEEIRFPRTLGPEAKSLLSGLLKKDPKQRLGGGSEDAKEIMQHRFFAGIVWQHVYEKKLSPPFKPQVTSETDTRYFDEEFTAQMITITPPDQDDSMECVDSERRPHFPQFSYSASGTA", "assay": "AKT1 in vitro kinase assay", "format": "biochemical", "outline": "as §1"}, "[10]": {"target": "AKT3 (PKB gamma) (Homo sapiens, UniProt Q9Y243)", "sequence (Q9Y243 whole entry)": "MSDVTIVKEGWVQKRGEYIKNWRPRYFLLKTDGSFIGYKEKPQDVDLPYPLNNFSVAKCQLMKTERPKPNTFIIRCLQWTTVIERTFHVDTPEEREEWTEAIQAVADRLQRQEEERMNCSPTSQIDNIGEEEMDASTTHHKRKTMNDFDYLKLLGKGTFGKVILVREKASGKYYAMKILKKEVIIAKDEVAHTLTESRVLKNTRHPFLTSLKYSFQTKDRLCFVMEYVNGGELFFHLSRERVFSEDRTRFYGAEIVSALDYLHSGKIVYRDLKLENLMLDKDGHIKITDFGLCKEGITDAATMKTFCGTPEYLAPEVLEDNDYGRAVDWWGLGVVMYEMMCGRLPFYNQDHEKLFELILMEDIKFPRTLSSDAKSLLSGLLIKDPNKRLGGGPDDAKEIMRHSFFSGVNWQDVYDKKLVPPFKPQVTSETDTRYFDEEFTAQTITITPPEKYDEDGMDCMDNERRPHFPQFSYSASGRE", "assay": "AKT3 in vitro kinase assay", "format": "biochemical", "outline": "as §1"}, "[11]": {"assay": "in vitro microsomal stability", "format": "in vitro ADME"}, "[12]": {"system": "AKT levels and phosphorylation of its substrate PRAS40", "assay": "Western blot of AKT pathway in melanoma UACC903 cells", "format": "cell-based, human", "conditions": "4 hours"}}, "data": [{"smiles": "O=C(/C=C/c1nc2cc(F)ccc2[nH]1)c1c(-c2ccccc2)c2cc(Cl)ccc2[nH]c1=O", "note": "[compound 42, (E)-6-chloro-3-(3-(5-fluoro-1H-benzo[d]imidazol-2-yl)acryloyl)-4-phenylquinolin-2(1H)-one]", "values": [{"measurement": "IC50 values against all the selected kinases (in words)", "setting": "[1]", "value": "low micromolar range"}, {"measurement": "IκB expression in tumors", "setting": "[2]", "value": "higher IκB expression"}, {"measurement": "apoptosis in tumors (TUNEL staining)", "setting": "[2]", "value": "higher levels of apoptosis"}, {"measurement": "inhibition of phosphorylation of IKK Ser176/180 and total IκB levels", "setting": "[3]", "value": "effectively inhibited"}, {"measurement": "plasma stability", "setting": "[4]", "value": "favorable"}, {"measurement": "IC50", "setting": "[5]", "value": 3.43, "unit": "µM"}, {"measurement": "IC50", "setting": "[6]", "value": 6.03, "unit": "µM"}, {"measurement": "tumor growth in xenograft", "setting": "[7]", "value": "Remarkable tumor growth/suppression"}, {"measurement": "IC50", "setting": "[8]", "value": 1.9, "unit": "µM"}, {"measurement": "IC50", "setting": "[9]", "value": 5.01, "unit": "µM"}, {"measurement": "IC50", "setting": "[10]", "value": 6.49, "unit": "µM"}, {"measurement": "microsomal stability", "setting": "[11]", "value": "favorable"}, {"measurement": "inhibition of AKT levels and PRAS40 phosphorylation", "setting": "[12]", "value": "effectively inhibited"}]}]}
